Laboratory results: ChEMBL document CHEMBL3272326, “Antitumor septacidin analogues” (J Med Chem, 1977)

How the values were obtained:
L1210 [1] = experiment: Inhibition of DNA synthesis in mouse L1210 cells after 3 hrs by [3H]thymidine incorporation assay; format: functional; settings: L1210, 3 h, read-out: ED50 (the source's name)
Summary of the method: (§1)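 Cultured lymphoid leukemia L1210 cells; nucleic acid synthesis inhibition measured by a previously reported procedure, modified by adding 1% Me2SO for solubility.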

L1210 [2] = experiment: Inhibition of RNA synthesis in mouse L1210 cells after 3 hrs by [3H]uridine incorporation assay; format: functional; settings: L1210, 3 h, read-out: ED50 (the source's name); summary of the method: as §1
L1210 [3] = experiment: Cytotoxicity against mouse L1210 cells; format: functional, cell-based; settings: read-out: I50
P388 (Mus musculus) [4] = experiment: Antitumor activity against mouse P388 cells allografted in mouse assessed as optimum dose administered qd from day 1 to 9
P388 (Mus musculus) [5] = experiment: Antitumor activity against mouse P388 cells allografted in mouse assessed as tumor growth inhibition at optimum dose administered qd from day 1 to 9 relative to control
Salmonella typhimurium [6] = experiment: Mutagenicity in Salmonella typhimurium TA1535 by Ames test in presence of S9 fraction; format: toxicity, organism-based; settings: salmonella enterica subsp. enterica serovar typhimurium
Summary of the method: (§2)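 Salmonella plate mutagenicity test; compounds tested at levels up to 1 μmol per plate.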

Salmonella typhimurium [7] = experiment: Mutagenicity in Salmonella typhimurium TA1535 by Ames test; format: toxicity, organism-based; settings: salmonella enterica subsp. enterica serovar typhimurium; summary of the method: as §2
Salmonella typhimurium [8] = experiment: Mutagenicity in Salmonella typhimurium TA1537 by Ames test; format: toxicity, organism-based; settings: salmonella enterica subsp. enterica serovar typhimurium; summary of the method: as §2
Salmonella typhimurium [9] = experiment: Mutagenicity in Salmonella typhimurium TA1536 by Ames test; format: toxicity, organism-based; settings: salmonella enterica subsp. enterica serovar typhimurium; summary of the method: as §2
Salmonella typhimurium [10] = experiment: Mutagenicity in Salmonella typhimurium TA1536 by Ames test in presence of S9 fraction; format: toxicity, organism-based; settings: salmonella enterica subsp. enterica serovar typhimurium; summary of the method: as §2
Salmonella typhimurium [11] = experiment: Mutagenicity in Salmonella typhimurium TA1538 by Ames test in presence of S9 fraction; format: toxicity, organism-based; settings: salmonella enterica subsp. enterica serovar typhimurium; summary of the method: as §2
Salmonella typhimurium [12] = experiment: Mutagenicity in Salmonella typhimurium TA1537 by Ames test in presence of S9 fraction; format: toxicity, organism-based; settings: salmonella enterica subsp. enterica serovar typhimurium; summary of the method: as §2
Salmonella typhimurium [13] = experiment: Mutagenicity in Salmonella typhimurium TA1538 by Ames test; format: toxicity, organism-based; settings: salmonella enterica subsp. enterica serovar typhimurium; summary of the method: as §2
Calf thymus DNA = experiment: Binding affinity to calf thymus helical DNA assessed as change in melting temperature by […] analysis; format: nucleic-acid assay; settings: Bos taurus
Summary of the method: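 Helix–coil transition temperature shift of isolated helical DNA in solution. Modified procedure: 0.010 M phosphate buffer with 10⁻⁵ M EDTA, pH 7.0, plus 5% Me2SO to solubilize compound.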

SMILES	EC50 (L1210 [1])	EC50 (L1210 [2])	IC50 (L1210 [3])	Activity (P388 (Mus musculus) [4])	T/C (P388 (Mus musculus) [5])	Activity (Salmonella typhimurium [6])	Activity (Salmonella typhimurium [7])	Activity (Salmonella typhimurium [8])	Activity (Salmonella typhimurium [9])	Activity (Salmonella typhimurium [10])	Activity (Salmonella typhimurium [11])	Activity (Salmonella typhimurium [12])	Activity (Salmonella typhimurium [13])	ΔTm (Calf thymus DNA)
CCCCCCCCCCCCCCCCC(NC(C)=O)C(=O)N[C@@H]1[C@@H](O)[C@H](O)[C@@H](Nc2ncnc3[nH]cnc23)O[C@H]1C (stereo partly specified)	> 1000 µM	> 1000 µM												
CC(C)CCCCCCCCCCCCC(=O)NCC(=O)N[C@@H]1[C@@H](O)[C@H](O)[C@@H](Nc2ncnc3[nH]cnc23)O[C@H]1C(O)CO (stereo partly specified)	0.4 µM	1 µM	> 5 µM	0.5 mg/kg	154%									
CCCCCC(=O)NCC(=O)N[C@@H]1[C@@H](O)[C@H](O)[C@@H](Nc2ncnc3[nH]cnc23)O[C@H]1C	> 1000 µM	> 1000 µM	250 µM	0.5 mg/kg	< 125%	Non-toxic	Non-toxic	Non-toxic	Non-toxic	Non-toxic	Non-toxic	Non-toxic	Non-toxic	
COc1cccc2c1C(=O)c1c(O)c3c(c(O)c1C2=O)C[C@@](O)(C(=O)CO)C[C@@H]3O[C@H]1C[C@H](N)[C@H](O)[C@H](C)O1 [DOXORUBICIN]	1.5 µM	0.67 µM	0.032 µM	1 mg/kg	193%									13.6 °C
CCOCCC(=O)NCC(=O)N[C@@H]1[C@@H](O)[C@H](O)[C@@H](Nc2ncnc3[nH]cnc23)O[C@H]1CO	> 1000 µM	> 1000 µM	> 500 µM	3.1 mg/kg	< 125%									0.4 °C
CCCCCCCCCCCC(=O)NCC(=O)N[C@@H]1[C@@H](O)[C@H](O)[C@@H](Nc2ncnc3[nH]cnc23)O[C@H]1CO	20 µM	5.5 µM	3 µM	1 mg/kg	133%	Non-toxic	Non-toxic	Non-toxic	Non-toxic	Non-toxic	Non-toxic	Non-toxic	Non-toxic	0.5 °C
CCCCCCCCCCCC(=O)NCC(=O)N[C@@H]1[C@@H](O)[C@H](O)[C@@H](Nc2ncnc3[nH]cnc23)O[C@H]1C	29 µM	18 µM	> 10 µM	1 mg/kg	137%									
CCOCCC(=O)NCC(=O)N[C@@H]1[C@@H](O)[C@H](O)[C@@H](Nc2ncnc3[nH]cnc23)O[C@H]1C	> 1000 µM	> 1000 µM	> 500 µM	3.1 mg/kg	< 125%									
CCCCCCCCCCCCCCCC(=O)NCC(=O)N[C@@H]1[C@@H](O)[C@H](O)[C@@H](Nc2ncnc3[nH]cnc23)O[C@H]1CO	2.5 µM	1.6 µM	> 100 µM	0.5 mg/kg	136%									3.6 °C
CC(C)CCCCCCCCCCCCC(=O)NCC(=O)N[C@@H]1[C@@H](O)[C@H](O)[C@@H](Nc2ncnc3[nH]cnc23)O[C@H]1C	1.8 µM	1.1 µM	> 20 µM	1 mg/kg	160%									0.6 °C
CC(C)CCCCCCCCCCCCC(=O)N[C@@H]1[C@@H](O)[C@H](O)[C@@H](Nc2ncnc3[nH]cnc23)O[C@H]1C	> 1000 µM	> 1000 µM	> 100 µM	0.5 mg/kg	< 125%	Non-toxic	Non-toxic	Non-toxic	Non-toxic	Non-toxic	Non-toxic	Non-toxic	Non-toxic	0.5 °C
CC(C)CCCCCCCCCCCCC(=O)NCC(=O)N[C@@H]1[C@@H](O)[C@H](O)[C@@H](Nc2ncnc3[nH]cnc23)O[C@H]1CO	1.6 µM	0.69 µM	> 10 µM	0.5 mg/kg	149%	Non-toxic	Non-toxic	Non-toxic	Non-toxic	Non-toxic	Non-toxic	Non-toxic	Non-toxic	1.7 °C
